Results published in ChEMBL document CHEMBL1833810, “Synthesis and study of a series of 3-arylcoumarins as potent and selective monoamine oxidase B inhibitors” (J Med Chem, 2011).

Columns and labels:
[1] = target: T1, Amine oxidase [flavin-containing] A (Homo sapiens, UniProt P21397); assay: Inhibition of human recombinant MAO-A expressed in insect BT1-TN-5B1-4 cells assessed as production of hydrogen peroxide from p-tyramine at 100 uM up to 15 mins by amplex red-based fluorometric assay; settings: 0.25 h; for inhibition (INH): 100 µM
T1 sequence (P21397 whole entry): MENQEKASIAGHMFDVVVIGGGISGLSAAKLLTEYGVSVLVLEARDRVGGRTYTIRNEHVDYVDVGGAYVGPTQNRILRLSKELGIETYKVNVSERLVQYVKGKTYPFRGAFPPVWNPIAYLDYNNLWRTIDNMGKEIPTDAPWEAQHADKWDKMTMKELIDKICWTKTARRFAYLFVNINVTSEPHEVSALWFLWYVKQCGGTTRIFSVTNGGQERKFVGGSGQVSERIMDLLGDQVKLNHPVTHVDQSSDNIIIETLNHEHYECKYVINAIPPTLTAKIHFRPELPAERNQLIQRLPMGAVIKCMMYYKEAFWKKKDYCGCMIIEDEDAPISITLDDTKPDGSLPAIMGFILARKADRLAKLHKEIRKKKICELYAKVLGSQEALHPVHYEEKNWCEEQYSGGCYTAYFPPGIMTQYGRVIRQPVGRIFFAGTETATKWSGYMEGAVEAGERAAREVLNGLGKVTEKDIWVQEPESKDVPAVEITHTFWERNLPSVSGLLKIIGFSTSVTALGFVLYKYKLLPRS
How it was run: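 Recombinant hMAO-A came from microsomes of baculovirus-infected BTI-TN-5B1-4 insect cells, at 1.1 μg protein. It was preincubated with the test drug in 0.05 M sodium phosphate, pH 7.4, for 15 min at 37 °C. The reaction was started with 200 μM Amplex Red, 1 U/mL HRP and 1 mM p-tyramine (final). H2O2-derived resorufin fluorescence (ex 545, em 590 nm) was read over 15 min. Enzyme-free background was subtracted against vehicle controls. 100 μM was the highest concentration tested.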

[2] = species: Homo sapiens; assay: Selectivity index, ratio of IC50 for human recombinant MAO-A to IC50 for human recombinant MAO-B
[3] = target: T2, Amine oxidase [flavin-containing] B (Homo sapiens, UniProt P27338); assay: Inhibition of human recombinant MAO-B expressed in insect BT1-TN-5B1-4 cells assessed as production of hydrogen peroxide from p-tyramine up to 15 mins by amplex red-based fluorometric assay; assay type: cell-based
T2 sequence (P27338 whole entry): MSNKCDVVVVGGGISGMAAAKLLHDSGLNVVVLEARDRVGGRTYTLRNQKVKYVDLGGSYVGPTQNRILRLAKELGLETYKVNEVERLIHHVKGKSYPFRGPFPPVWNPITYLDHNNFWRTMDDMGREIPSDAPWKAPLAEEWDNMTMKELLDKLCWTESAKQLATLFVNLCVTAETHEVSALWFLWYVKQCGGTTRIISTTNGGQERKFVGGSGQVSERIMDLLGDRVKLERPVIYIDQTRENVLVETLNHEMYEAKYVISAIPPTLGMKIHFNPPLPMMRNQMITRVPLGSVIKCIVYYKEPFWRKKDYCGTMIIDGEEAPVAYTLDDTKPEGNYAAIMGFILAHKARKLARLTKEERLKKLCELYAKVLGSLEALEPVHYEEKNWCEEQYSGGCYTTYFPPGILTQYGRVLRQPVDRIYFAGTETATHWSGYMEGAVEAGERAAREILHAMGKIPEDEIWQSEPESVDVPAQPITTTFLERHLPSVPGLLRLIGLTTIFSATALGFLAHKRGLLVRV

[4] = target: T2, Amine oxidase [flavin-containing] B; assay: Inhibition of human recombinant MAO-B expressed in insect BT1-TN-5B1-4 cells assessed as production of hydrogen peroxide from p-tyramine at 100 uM up to 15 mins by amplex red-based fluorometric assay; settings: 0.25 h
How it was run: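 hMAO-B was used as microsomes from BTI-TN-5B1-4 insect cells infected with recombinant baculovirus, at 7.5 μg protein. It was preincubated for 15 min at 37 °C with the test drug in sodium phosphate buffer, 0.05 M, pH 7.4. The reaction was then started with final 200 μM Amplex Red, 1 U/mL horseradish peroxidase and 1 mM p-tyramine. Resorufin fluorescence (545/590 nm) was followed at 37 °C for 15 min, minus the no-enzyme background and relative to vehicle controls. The top concentration was 100 μM.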

[5] = target: T1, Amine oxidase [flavin-containing] A; assay: Inhibition of human recombinant MAO-A expressed in insect BT1-TN-5B1-4 cells assessed as production of hydrogen peroxide from p-tyramine up to 15 mins by amplex red-based fluorometric assay

inhibition (INH) [1]	Ratio IC50 [2]	inhibition at 100 µM [1] [%]	IC50 [3] [nM]	inhibition (INH) [4]	IC50 [5] [µM]	Compound
Not Active	> 623					COc1cc(-c2cc3cc(C)ccc3oc2=O)cc(OC)c1OC
	> 555	40	180			CC(=O)COc1cccc(-c2cc3cc(C)ccc3oc2=O)c1
Not Active	> 125000					COc1cccc(-c2cc3cc(C)ccc3oc2=O)c1
Not Active				Not Active		COc1cc(-c2cc3cc(C)ccc3oc2=O)c(Br)c(OC)c1OC
	54		650		35	Cc1ccc2oc(=O)c(-c3cccc(O)c3)cc2c1
	9210		2.73		25.1	COc1ccc(-c2cc3cc(C)ccc3oc2=O)cc1OC
	180		120		21.6	Cc1ccc2oc(=O)c(-c3ccccc3O)cc2c1
Not Active	> 1.9		54000			COc1cc(OC)c(Br)c(-c2cc3cc(C)ccc3oc2=O)c1
Not Active	> 31200		3.25			COc1cc(-c2cc3cc(C)ccc3oc2=O)ccc1Br
Not Active	> 6.9		14500			Cc1ccc(-c2cc3cc(OC4CCCC4)ccc3oc2=O)cc1
Not Active	> 5880		17.1			COc1ccc2oc(=O)c(-c3cccc(C)c3)cc2c1
Not Active	> 11100					COc1cc(OC)cc(-c2cc3cc(C)ccc3oc2=O)c1
Not Active	> 18		5520			CC(=O)COc1ccc2oc(=O)c(-c3ccc(C)cc3)cc2c1
Not Active	> 6790		1.52			COc1ccc2oc(=O)c(-c3ccc(C)cc3)cc2c1
	> 6670	40	15			Cc1cccc(-c2cc3cc(C)ccc3oc2=O)c1
	372		67.1		24.9	Cc1ccc(-c2cc3cc(O)ccc3oc2=O)cc1
Not Active						Cc1ccc(-c2cc3cc(C)ccc3oc2=O)cc1
Not Active	> 136000		0.74			COc1ccc(-c2cc3cc(C)ccc3oc2=O)cc1Br
Not Active				Not Active		COc1ccccc1-c1cc2cc(C)ccc2oc1=O
Not Active						Cc1ccc2oc(=O)c(-c3ccc(O)cc3)cc2c1
Not Active	> 7660					COc1ccc(-c2cc3cc(C)ccc3oc2=O)cc1
Not Active	> 352					Cc1ccc2oc(=O)c(-c3ccccc3)cc2c1
